These results are taken from paper PMC11696753 (ACS Omega, 2024).

For orientation: IC50 means the concentration that gives 50% inhibition.

Molecules are shown by their SMILES. Substitutions are numbered along the chain they refer to.

The target in series [1] is T1, SHP-2 (Homo sapiens, UniProt Q06124).
T1 sequence (Q06124 1-593): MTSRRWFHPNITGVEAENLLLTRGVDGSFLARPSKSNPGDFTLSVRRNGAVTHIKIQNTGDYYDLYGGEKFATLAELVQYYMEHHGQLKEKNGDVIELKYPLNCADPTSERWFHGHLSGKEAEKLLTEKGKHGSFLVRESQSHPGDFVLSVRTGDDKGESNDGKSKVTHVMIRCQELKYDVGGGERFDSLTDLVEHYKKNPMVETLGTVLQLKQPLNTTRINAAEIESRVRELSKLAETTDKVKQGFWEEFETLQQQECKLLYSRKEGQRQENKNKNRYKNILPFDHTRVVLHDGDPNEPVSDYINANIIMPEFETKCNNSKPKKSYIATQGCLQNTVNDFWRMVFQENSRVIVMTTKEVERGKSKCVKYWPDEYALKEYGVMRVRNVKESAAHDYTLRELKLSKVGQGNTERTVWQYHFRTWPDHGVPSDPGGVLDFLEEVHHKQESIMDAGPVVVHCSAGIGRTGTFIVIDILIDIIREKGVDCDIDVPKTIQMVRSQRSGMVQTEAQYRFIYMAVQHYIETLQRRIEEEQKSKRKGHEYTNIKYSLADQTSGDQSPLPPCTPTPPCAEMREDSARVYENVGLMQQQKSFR
In words: Western blot, SHP-2 expression in SW480 cells. Conditions: SW480, 8 μM. The class given is cell-based. The method, boiled down:
(§1)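 Western blot. SW480 or CT26 cells were seeded at 3 × 10^5 to 5 × 10^5/mL, allowed to adhere, then exposed to 0 (control) or 8 μM test compound for 24 h. Lysate protein was quantified by BCA and equalised, boiled, separated by SDS-PAGE, transferred to PVDF and detected with peroxidase labeling. Data are mean ± SD, at least three independent replicates, analysed by one-way ANOVA or t test.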
For orientation: Immunoblotting shows a protein as a band on a membrane.

Series [2] relates to p27. In words: Western blot, p27 expression in CT26 cells. Type of series: cell-based, mouse. Conditions: CT26, 8 μM vs control. The method, boiled down:
as §1

Series [3] addresses CDK1 (Mus musculus, UniProt P11440). As to the kind of experiment: Western blot, CDK1 expression in CT26 cells. Type of series: cell-based. Conditions: CT26, 8 μM. The essentials:
as §1

For series [4], the system named is Akt. As to the kind of experiment: Western blot, Akt expression in SW480 cells. Type of series: cell-based, human. Conditions: SW480, 8 μM. The essentials:
as §1

The subject of series [5] is Parkin. In words: Western blot, Parkin expression in CT26 cells. The class given is cell-based, mouse. Conditions: CT26, 8 μM vs control. The method, boiled down:
as §1

Series [6] relates to Cyclin-D1. As to the kind of experiment: Western blot, Cyclin-D1 expression in CT26 cells. The class given is cell-based, mouse. Conditions: CT26, 8 μM. The method, boiled down: as §1
Series [7] deals with PI3K. In words: Western blot, PI3K expression in SW480 cells. The class given is cell-based, human. Conditions: SW480, 8 μM. The essentials:
as §1

The subject of series [8] is Akt. In words: Western blot, Akt expression in CT26 cells. Type of series: cell-based, mouse. Conditions: CT26, 8 μM. The method, boiled down: as §1
The target in series [9] is CDK1 (Homo sapiens, UniProt P06493). As to the kind of experiment: Western blot, CDK1 expression in SW480 cells. Type of series: cell-based. Conditions: SW480, 8 μM. The essentials:
as §1

The target in series [10] is T1, SHP-2. As to the kind of experiment: Western blot, SHP-2 in human TME. Type of series: cell-based. Conditions: SW480 cocultured with THP-1. The essentials:
(§2)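 Western blot in tumour–macrophage cocultures: SW480 with THP-1 (human) and CT26 with RAW264.7 (mouse). Coculture drives the macrophages toward a cancer-promoting phenotype, after which test compound is applied. Protein was quantified by BCA, separated by SDS-PAGE, transferred to PVDF and detected with peroxidase labeling. Comparisons were against both the control and the untreated coculture. Data are mean ± SD, n ≥ 3.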

Series [11] has as its system PI3K. In words: Western blot, PI3K expression in CT26 cells. Type of series: cell-based, mouse. Conditions: CT26, 8 μM. The essentials:
as §1

Series [12] deals with T2, SHP-2 (Mus musculus, UniProt P35235).
T2 sequence (P35235 1-593): T1 sequence (Q06124 1-593) with M450V, A550V, K590R
As to the kind of experiment: Western blot, SHP-2 expression in CT26 cells. The class given is cell-based. Conditions: CT26, 8 μM. The method, boiled down:
as §1

Series [13] concerns RAW264.7 cell line. In words: MTT cytotoxicity, RAW264.7 cell line. Conditions: 0 to 8 μM, all concentrations. The class given is cell-based, mouse. The essentials: (§3)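 Viability of THP-1 (human monocytic) and RAW264.7 (mouse macrophage) cells was measured by MTT. Cells were grown in DMEM with 10% FBS at 37 °C, 5% CO2, then seeded at 5 × 10^3 to 6 × 10^3 cells/mL. Test compound was given at 0–8 μM alongside an equal-volume solvent control. Read-out was absorbance after DMSO solubilisation of formazan. Data are mean ± SD from at least three independent experiments.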

Series [14] has as its system PI3K and Akt proteins. As to the kind of experiment: Western blot, PI3K-Akt pathway in TAMs. The class given is cell-based. The essentials:
as §2

Series [15] has as its system p27. As to the kind of experiment: Western blot, p27 expression in SW480 cells. The class given is cell-based, human. Conditions: SW480, 8 μM vs control. The essentials:
as §1

Series [16] deals with Cyclin-D1. In words: Western blot, Cyclin-D1 expression in SW480 cells. The class given is cell-based, human. Conditions: SW480, 8 μM. The method, boiled down: as §1
Series [17] has as its system chemokine receptors, CC and CXC chemokine subfamilies. In words: Chemokine mRNA levels in human and mouse TME. Type of series: cell-based. Conditions: human and mouse TME cocultures. The method, boiled down:
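Human system: SW480 cells cocultured with THP-1 cells. Mouse system: CT26 cells cocultured with RAW264.7 cells. Coculture induces the macrophages to differentiate into cancer-promoting cells, which are then treated with test compound. Chemokine receptor and CC/CXC chemokine mRNA levels were measured and compared with the control group. Data are mean ± SD from at least three independent replicates.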

The subject of series [18] is NCM460 cell line. In words: MTT cytotoxicity, normal colon epithelial cell line NCM460. Type of series: cell-based, human. The method, boiled down:
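MTT viability in NCM460 normal human colon epithelial cells. Test compound and curcumin were each tested at 0, 5, 10, 20, 40 and 80 μM, diluted in medium from a 10 mmol/L DMSO stock, against a solvent control. Formazan was dissolved in DMSO and absorbance read. Toxicity was graded by USP classification. Data are mean ± SD, at least three independent replicates.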

The test system of series [19] is Parkin. As to the kind of experiment: Western blot, Parkin expression in SW480 cells. Type of series: cell-based, human. Conditions: SW480, 8 μM vs control. The essentials:
as §1

Series [20] addresses T2, SHP-2. In words: Western blot, SHP-2 in mouse TME. Type of series: cell-based. Conditions: CT26 cocultured with RAW264.7. The essentials:
as §2

The test system of series [21] is THP-1 cell line. In words: MTT cytotoxicity, THP-1 cell line. Conditions: 0 to 8 μM, all concentrations. Type of series: cell-based, human. The essentials: as §3
Series [22] relates to PINK1. In words: Western blot, PINK1 expression in CT26 cells. Type of series: cell-based, mouse. Conditions: CT26, 8 μM vs control. The essentials: as §1
For series [23], the system named is SW480 cell line. As to the kind of experiment: MTT antiproliferative assay, SW480 cell line. The class given is cell-based, human. Conditions: for inhibition of SW480 cells compared with the CVB-D group: 10 μM, CVB-D 12 μM. The essentials: (§4)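 MTT assay. Cells were grown in DMEM with 10% FBS and 1% penicillin/streptomycin at 37 °C, 5% CO2, then seeded at 5 × 10^3 to 6 × 10^3 cells/mL in 96-well plates. Screening was at 10 μM, with CVB-D (12 μM) as positive control and curcumin as comparator. The dose range was 0–8 μM in 1 μM steps. Solvent-only wells served as controls. Read-out was absorbance of DMSO-dissolved formazan. Data are mean ± SD, n ≥ 3.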
(In general: Tetrazolium assays rely on reduction of a dye to a coloured formazan, in cell work by metabolically active cells.)

The test system of series [24] is CT26 cell line. As to the kind of experiment: MTT antiproliferative assay, CT26 cell line. Type of series: cell-based, mouse. The method, boiled down:
as §4

For series [25], the system named is RKO cell line. As to the kind of experiment: MTT antiproliferative assay, RKO cell line. Type of series: cell-based, human. Conditions: NCM460 vs RKO. The essentials:
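Selectivity index is the IC50 in normal colon epithelial NCM460 cells divided by the IC50 in the colorectal cancer line. Both IC50s come from MTT viability assays: solvent-treated controls, formazan dissolved in DMSO, absorbance read-out, at least three independent replicates.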

Series [26] has as its system PINK1. In words: Western blot, PINK1 expression in SW480 cells. Conditions: SW480, 8 μM vs control. The class given is cell-based, human. The essentials: as §1
Series [27] deals with cytokines (TGF-β, IL-10, and Arg-1). As to the kind of experiment: Western blot, cytokine expression in the TME. Conditions: vs coculture. Type of series: cell-based. The essentials: as §2

CDK1 (Homo sapiens, UniProt P06493), sequence (P06493 whole entry): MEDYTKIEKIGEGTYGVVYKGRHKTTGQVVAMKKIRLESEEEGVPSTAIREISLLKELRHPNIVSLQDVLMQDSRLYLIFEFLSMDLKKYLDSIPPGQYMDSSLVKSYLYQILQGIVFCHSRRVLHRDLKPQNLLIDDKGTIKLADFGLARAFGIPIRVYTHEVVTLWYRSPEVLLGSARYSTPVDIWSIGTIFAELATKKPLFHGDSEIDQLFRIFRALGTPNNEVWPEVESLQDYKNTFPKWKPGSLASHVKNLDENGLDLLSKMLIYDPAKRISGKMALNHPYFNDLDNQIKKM
CDK1 (Mus musculus, UniProt P11440), sequence (P11440 whole entry): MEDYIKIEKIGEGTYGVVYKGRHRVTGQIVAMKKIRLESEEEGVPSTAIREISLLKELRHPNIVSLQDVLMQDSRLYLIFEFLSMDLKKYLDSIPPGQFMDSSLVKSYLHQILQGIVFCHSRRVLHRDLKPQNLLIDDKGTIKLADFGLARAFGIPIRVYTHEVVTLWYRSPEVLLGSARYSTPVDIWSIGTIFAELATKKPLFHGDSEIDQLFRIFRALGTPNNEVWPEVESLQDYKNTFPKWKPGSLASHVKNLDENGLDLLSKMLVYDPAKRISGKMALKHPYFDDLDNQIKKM

In the case of `COc1ccc(/C=C/C(=O)C(=CC2=CC=C[CH]2[Fe][CH]2C=CC=C2)C(=O)/C=C/c2ccc(OC)c(OC)c2)cc1OC` (stereo not shown) [Compound 3f, Cyclopenta-2,4-dien-1-yl(2-((E)-5(3,4-dimethoxyphenyl)-2-((E)-3-(3,4-dimethoxyphenyl)acryloyl)-3-oxopenta-1,4-dien-1-yl)cyclopenta-2,4-dien-1-yl)iron], the SHP-2 inhibition rate was 76% in series [1] and 24% in series [12]. Further, the “expression of p27 protein” value in [2] and in series [15] was “significantly increased” each time. For the same compound, the CDK1 inhibition rate was found to be 20% in series [3] and 18% in [9]. Also, the “Akt expression inhibition rate” value in series [4] was determined as 48%; in [8], 50%. The “expression of Parkin protein” value is “significantly increased” in [5] and “significantly up-regulated” in series [19]. The “effect on Cyclin-D1 protein compared to SW480” value in [6] is listed as “stronger inhibitory effect”. Moreover, the figures for the “PI3K expression inhibition rate” value in series [7] and in series [11] were 46% and 15%, respectively. In series [10], the “inhibition rate on SHP-2 target in human TME” value worked out at 65%. In [13], the “cell viability of RAW264.7 cells” value was around 100%. Also, the “expression levels of PI3K and Akt proteins in both coculture systems” value in [14] is recorded as “reduced”. Further, in series [16], the “Cyclin-D1 protein expression inhibition rate” value was 19%. In series [17], the “effect on CCL and CXCL subfamilies (mRNA)” value was “able to inhibit”. Further, in series [17], the “mRNA levels of CCR chemokine receptors” value was “significantly reduced”. Besides, the “USP toxicity classification to normal colon epithelial cells” value in series [18] (NCM460) is reported as “low toxic/nontoxic”. Also, the “viability of NCM460 cells” value in [18] (at all concentrations (0, 5, 10, 20, 40, 80 μM)) was “above 87%”. Also, the “inhibition rate on SHP-2 target in mouse TME” value in [20] is on record as 32%. The “cell viability of THP-1 cells” value in [21] was around 100%. Also, the “expression of PINK1 protein” value is on record as “significantly increased” in [22] and “significantly up-regulated” in [26]. The “inhibition of SW480 cells compared with the CVB-D group” value in series [23] is given as “markedly superior”. Moreover, the “selectivity index (SI), IC50 normal cells / IC50 SW480” value in series [23] (NCM460 vs SW480) was determined as 250. Besides, the “concentration of strongest (optimal) inhibition” value in series [23] (SW480, tested 0-8 μM) was found to be 8 µM. Further, in series [23] (SW480, vs control), the “concentration at which significant inhibition begins” value was found to be 4 µM. The IC50 in series [23] (read-out: IC50 against SW480 cells, SW480 cells, MTT) came out at 3.71 µM; in [24] (read-out: IC50 against CT26 cells, CT26 cells, MTT) it was 1.42 µM. For the same compound, the “proliferative capacity of CT26 cells compared to the control group” value in series [24] (10 μM) is on record as “significant differences”. The compound also returned an optimal inhibitory concentration in [24] (CT26, tested 0-8 μM) of 8 µM. In addition, in series [24] (CT26, vs control), the “concentration at which an inhibitory effect is demonstrated” value amounted to 3 µM. Moreover, the “selectivity index (SI), IC50 normal cells / IC50 CT26” value in series [24] (NCM460 vs CT26) is on record as 654. Moreover, the “selectivity index (SI), IC50 normal cells / IC50 RKO” value in series [25] came to 162. Moreover, the “expression levels of cytokines (TGF-β, IL-10, Arg-1) in the TME” value in [27] was “significantly reduced”.
With `COc1cc(/C=C/C(=O)/C(=C\C2=CC=C[CH]2[Fe][CH]2C=CC=C2)C(=O)/C=C/c2ccc(OC)c(OC)c2)ccc1O` (stereo not shown) [Compound 3b, Cyclopenta-2,4-dien-1-yl(2-((1E,4E)-5(3,4-dimethoxyphenyl)-2-((E)-3-(4-hydroxy-3-methoxyphenyl)acryloyl)-3-oxopenta-1,4-dien-1-yl)cyclopenta-2,4-dien-1-yl)iron], the “inhibition of SW480 cells compared with the CVB-D group” value in series [23] is given as “markedly superior”. In addition, the “proliferative capacity of CT26 cells compared to the control group” value in series [24] (10 μM) is “significant differences”. Also, the “proliferative capacity of CT26 cells compared to the CVB-D group” value in [24] (10 μM, CVB-D 12 μM) is given as “no significant difference”.
